The values below come from ChEMBL document CHEMBL1158541, “Water-soluble PDE4 inhibitors for the treatment of dry eye” (Bioorg Med Chem Lett, 2010).

Data set [1] in a line: Inhibition of PDE4 expressed in HEK293 cells coexpressing cyclic nucleotide gated ion channel mutant assessed as inhibition of NECA-induced cAMP production treated 15 mins before NECA challenge measured after 45 mins by FLIPR assay. The class given is cell-based. (Cyclic AMP is a second messenger, typically raised through Gs and lowered through Gi signalling.)
Data set [2] has as its target 3',5'-cyclic-AMP phosphodiesterase 4B (Homo sapiens, UniProt Q07343). Nature of the data set: Inhibition of human His6-tagged PDE4B (152-487) expressed in Escherichia coli BL21 (DE3) after 1 hr.
Data set [3] can be described thus: Solubility in 0.1 M phosphate buffer at pH 7.4 by shake-flask method. The data set is classed as physicochemical. The method, boiled down: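 Shake-flask solubility in 0.1 M phosphate buffer, pH 7.4.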
The nature of data set [4]: Solubility in water. The class given is physicochemical.
Data set [5] concerns HEK293. In words: Inhibition of PDE4 expressed in HEK293 cells coexpressing cyclic nucleotide gated ion channel mutant assessed as inhibition of NECA-induced cAMP production at 70 uM treated 15 mins before NECA challenge measured after 45 mins by FLIPR assay. The data set is classed as cell-based.
The species entered for data set [6] is Oryctolagus cuniculus. Nature of the data set: Antiinflammatory activity in rabbit assessed as inhibition of lacrimal gland inflammation-induced dry eye at 10 ng/ml to 10 ug/ml bid for 4 days. The settings on record: Lachrymal gland. The class given is functional, organism-based. Put shortly:
(§1)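 Rabbit dry eye induced by lacrimal gland inflammation. Compound given topically b.i.d. for 4 days. Read-out is corneal staining, scored as percent inhibition versus vehicle, with dexamethasone (100 µg/mL) as positive control. Statistics by ANOVA with Dunnett's post-test.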

The species entered for data set [7] is Oryctolagus cuniculus. Nature of the data set: Antiinflammatory activity in rabbit assessed as inhibition of lacrimal gland inflammation-induced dry eye at 0.001 to 10 ug/ml bid for 4 days. The class given is functional, organism-based. The following applies: Lachrymal gland, 0.01 to 10 ug/ml, in the assay text read “0.01 to 10 ug/ml” for “0.001 to 10 ug/ml”. Put shortly:
as §1

For data set [8], the system named is Rattus norvegicus. In words: Induction of tear secretion in rat at 100 ug/ml by topical administration after 10 mins by phenol red thread test. The data set is classed as functional, organism-based. The method, boiled down: (§2)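 Rats received compound topically, and tear secretion was measured 10 min later by phenol red thread test. Percent increase is relative to untreated animals, and significance is versus saline by ANOVA with Dunnett's post-test. Positive control was isoproterenol (10 µg/mL).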

The subject of data set [9] is Rattus norvegicus. Nature of the data set: Induction of tear secretion in rat at 10 ug/ml by topical administration after 10 mins by phenol red thread test. The class given is functional, organism-based. Put shortly: as §2

In brackets after ≈: the same amount, converted by molar mass. Activity calls are given as the source filed them. The calls are words filed in the database; no cut-off is given here.

3',5'-cyclic-AMP phosphodiesterase 4B, sequence (Q07343 whole entry): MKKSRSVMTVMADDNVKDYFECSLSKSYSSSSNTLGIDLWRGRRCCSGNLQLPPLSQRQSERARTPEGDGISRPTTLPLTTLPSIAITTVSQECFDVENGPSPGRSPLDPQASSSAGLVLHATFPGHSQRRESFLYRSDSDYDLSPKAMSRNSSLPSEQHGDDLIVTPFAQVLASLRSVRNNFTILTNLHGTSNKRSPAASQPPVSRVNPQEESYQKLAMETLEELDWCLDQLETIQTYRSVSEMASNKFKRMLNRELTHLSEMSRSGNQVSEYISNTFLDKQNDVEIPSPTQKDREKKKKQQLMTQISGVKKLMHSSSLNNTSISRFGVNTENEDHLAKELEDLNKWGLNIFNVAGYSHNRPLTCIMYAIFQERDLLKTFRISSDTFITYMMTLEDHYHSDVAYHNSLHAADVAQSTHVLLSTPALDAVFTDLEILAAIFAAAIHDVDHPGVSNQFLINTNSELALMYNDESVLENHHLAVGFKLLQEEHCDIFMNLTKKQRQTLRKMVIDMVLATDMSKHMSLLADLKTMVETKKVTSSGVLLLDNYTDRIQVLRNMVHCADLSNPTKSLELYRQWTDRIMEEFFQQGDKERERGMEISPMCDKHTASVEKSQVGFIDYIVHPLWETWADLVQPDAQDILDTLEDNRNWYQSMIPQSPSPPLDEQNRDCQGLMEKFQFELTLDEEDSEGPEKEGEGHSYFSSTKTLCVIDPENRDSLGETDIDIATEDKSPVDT

As to `COc1ccc2c(Nc3c(Cl)cncc3Cl)ccnc2c1OC1CCCC1`, the IC50 in data set [1] stood at 8200 nM; in data set [2] it was 3300 nM.

Regarding `O=C(Nc1c(Cl)cncc1Cl)c1ccc(OC(F)F)c(OCC2CC2)c1` [ROFLUMILAST], the IC50 in data set [1] amounted to 1 nM.

As for `COc1ccc2c(Nc3c(Cl)cncc3Cl)nncc2c1OC1CCCC1`, the IC50 was determined as 1100 nM in data set [1] and 400 nM in data set [2].

`COc1ccc2c(Nc3c(Cl)cncc3Cl)cc(=O)oc2c1OCCCN(C)C`: the results for the IC50 in data set [1] and in data set [2] were greater than 30000 nM and 670 nM, respectively.

Take `COc1ccc2c(Nc3c(Cl)cncc3Cl)cc(=O)oc2c1OCCCCCC(=O)O`: the figures for the IC50 in data set [1] and in data set [2] were 280 nM and 17 nM, respectively. The molecule further yielded a thermodynamic solubility in data set [3] of 900 µg/mL (≈ 1930 µM). The molecule further yielded a solubility in data set [4] of 900 µg/mL (≈ 1930 µM).

On to `COc1ccc2c(Nc3c(Cl)cncc3Cl)cc(=O)oc2c1OCCCCCCC(=O)O`, for which the IC50 in [1] came out at 120 nM; in data set [2], 2 nM. In [3], this molecule returned a solubility (thermodynamic) of 1400 µg/mL (≈ 2910 µM). The molecule further showed a solubility in data set [4] of 1400 µg/mL (≈ 2910 µM).

Regarding `COc1ccc2c(Nc3c(Cl)cncc3Cl)cc(=O)oc2c1OCCCCCCN(C)C`, the values for the IC50 in data set [1] and in [2] were 180 nM and 5 nM, respectively.

For `COc1ccc2c(Nc3c(Cl)cncc3Cl)cc(=O)oc2c1OC1CCCC1`, the IC50 in [1] amounted to 28 nM. The molecule also yielded a solubility (thermodynamic) in data set [3] of 0.3 µg/mL (≈ 0.712 µM).

As to `COc1ccc2c(Nc3c(Cl)cncc3Cl)cc(=O)oc2c1OCCCCCCCCN(C)C`, the concentration for half-maximal inhibition (IC50) in data set [1] was determined as 150 nM; in data set [2] it was 2 nM.

Regarding `COc1ccc2c(Nc3c(Cl)cncc3Cl)cc(=O)oc2c1OCC(=O)O`, the IC50 in data set [1] is 5350 nM; in data set [2], 1180 nM.

With `COc1ccc2c(c1OC1CCCC1)OCCC2Nc1c(Cl)cncc1Cl` (stereo not given), the IC50 in [1] and in [2] was greater than 30000 nM throughout.

Take `COc1ccc2c(Nc3c(Cl)cncc3Cl)cc(=O)oc2c1OCCCCC(=O)O`: the IC50 in data set [1] was determined as 730 nM; in [2], 43 nM. The molecule also had a solubility (thermodynamic) in [3] of 500 µg/mL (≈ 1100 µM).

For `COc1ccc2c(Nc3c(Cl)cncc3Cl)cc(=O)oc2c1OCCCCCCCCC(=O)O`, the IC50 was determined as 30 nM in data set [1] and 1 nM in data set [2]. Moreover, the thermodynamic solubility in [3] came to 300 µg/mL (≈ 589 µM).

On to `COc1ccc2c(Nc3c(Cl)cncc3Cl)cc(=O)oc2c1OCCCCCCCN(C)C`, for which the IC50 was determined as 150 nM in data set [1] and 3 nM in data set [2].

Regarding `COc1ccc(C(=O)Nc2c(Cl)cncc2Cl)cc1OC1CCCC1`, in data set [1], the IC50 came out at 13 nM.

Turning to `COc1ccc2c(Nc3c(Cl)cncc3Cl)cc(=O)oc2c1OCCCC(=O)O`, the IC50 in data set [1] is 890 nM; in data set [2], 80 nM.

For `COc1ccc2c(Nc3c(Cl)cncc3Cl)ncnc2c1OC1CCCC1`, the IC50 in data set [1] came to 10000 nM; in [2], 2300 nM.

On to `COc1ccc2c(Nc3c(Cl)cncc3Cl)coc2c1OC1CCCC1`, for which the results for the IC50 in data set [1] and in data set [2] were greater than 30000 nM and 16000 nM, respectively.

Take `COc1ccc2c(Nc3c(Cl)cncc3Cl)nccc2c1OC1CCCC1`: the inhibition entry in data set [5] is “inactive”. Also, the IC50 in data set [2] was found to be 500 nM.

As to `COc1ccc2c(Nc3c(Cl)cncc3Cl)cc(=O)oc2c1OCCCCCCCC(=O)O`, the figures for the IC50 in [1] and in data set [2] were 40 nM and 2 nM, respectively. The same molecule had a thermodynamic solubility in data set [3] of 300 µg/mL (≈ 606 µM).

On to `COc1ccc2c(Nc3c(Cl)cncc3Cl)cc(=O)oc2c1OCCCCCN(C)C`, for which the IC50 in [1] amounted to 660 nM; in data set [2], 21 nM. The same molecule displayed a solubility (thermodynamic) in data set [3] of 60 µg/mL (≈ 129 µM).

With `COc1ccc2c(Nc3c(Cl)cncc3Cl)cc(=O)oc2c1OCCCCN(C)C`, the half-inhibitory concentration (IC50) in data set [1] turned out to be 1820 nM; in [2], 45 nM. Further, the result in [6], in [7], in [8] and in [9] was Active. In [3], the thermodynamic solubility worked out at 1800 µg/mL (≈ 3980 µM).

A word on the IC50: it is the concentration needed to halve the response being measured. What is called solubility (thermodynamic) is solubility found after equilibrating the solid with the medium. In general, solubility refers to the concentration that dissolves in the medium under given conditions. Read a high solubility as much dissolved substance.
